This is an account of results in ChEMBL document CHEMBL4715833, “Design, synthesis, in-vitro, in-vivo and in-silico studies of pyrrolidine-2,5-dione derivatives as multitarget anti-inflammatory agents” (Eur J Med Chem, 2020).

For data set [1], the target named is T1, Prostaglandin G/H synthase 1 (Ovis aries, UniProt P05979).
T1 sequence (P05979 whole entry): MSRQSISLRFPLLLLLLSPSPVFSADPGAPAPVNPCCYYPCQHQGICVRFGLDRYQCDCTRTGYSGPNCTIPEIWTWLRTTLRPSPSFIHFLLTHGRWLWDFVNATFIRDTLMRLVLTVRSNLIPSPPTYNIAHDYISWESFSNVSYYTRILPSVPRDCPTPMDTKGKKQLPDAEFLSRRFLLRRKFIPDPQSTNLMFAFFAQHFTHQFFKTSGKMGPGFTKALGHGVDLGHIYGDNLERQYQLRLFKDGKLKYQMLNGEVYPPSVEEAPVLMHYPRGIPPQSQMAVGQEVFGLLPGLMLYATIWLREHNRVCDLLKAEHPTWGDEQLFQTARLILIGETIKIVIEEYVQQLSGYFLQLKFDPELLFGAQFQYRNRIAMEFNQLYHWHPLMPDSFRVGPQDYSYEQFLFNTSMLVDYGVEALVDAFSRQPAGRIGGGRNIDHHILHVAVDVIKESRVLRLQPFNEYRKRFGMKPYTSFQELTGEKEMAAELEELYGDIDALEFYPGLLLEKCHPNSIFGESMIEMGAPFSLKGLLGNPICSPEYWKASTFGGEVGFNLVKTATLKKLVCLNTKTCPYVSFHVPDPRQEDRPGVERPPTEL
Briefly: Inhibition of sheep COX1 using arachidonic acid as substrate preincubated for 5 mins followed by substrate addition and measured after 5 mins by UV-visible spectrophotometric method. The gist of the method: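 Enzymes activated for 5 min on ice with cofactor solution of 0.9 mM glutathione, hematin and 0.24 mM TMPD in 0.1 M Tris-HCl pH 8.0; COX-2 at 300 units/ml. Reaction started with 30 mM arachidonic acid stock, run 5 min, absorbance read at 570 nm. IC50 taken from inhibition-vs-concentration plots as means of three determinations. SI = IC50(COX-1)/IC50(COX-2).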

For data set [2], the target named is T2, Polyunsaturated fatty acid 5-lipoxygenase (Homo sapiens, UniProt P09917).
T2 sequence (P09917 whole entry): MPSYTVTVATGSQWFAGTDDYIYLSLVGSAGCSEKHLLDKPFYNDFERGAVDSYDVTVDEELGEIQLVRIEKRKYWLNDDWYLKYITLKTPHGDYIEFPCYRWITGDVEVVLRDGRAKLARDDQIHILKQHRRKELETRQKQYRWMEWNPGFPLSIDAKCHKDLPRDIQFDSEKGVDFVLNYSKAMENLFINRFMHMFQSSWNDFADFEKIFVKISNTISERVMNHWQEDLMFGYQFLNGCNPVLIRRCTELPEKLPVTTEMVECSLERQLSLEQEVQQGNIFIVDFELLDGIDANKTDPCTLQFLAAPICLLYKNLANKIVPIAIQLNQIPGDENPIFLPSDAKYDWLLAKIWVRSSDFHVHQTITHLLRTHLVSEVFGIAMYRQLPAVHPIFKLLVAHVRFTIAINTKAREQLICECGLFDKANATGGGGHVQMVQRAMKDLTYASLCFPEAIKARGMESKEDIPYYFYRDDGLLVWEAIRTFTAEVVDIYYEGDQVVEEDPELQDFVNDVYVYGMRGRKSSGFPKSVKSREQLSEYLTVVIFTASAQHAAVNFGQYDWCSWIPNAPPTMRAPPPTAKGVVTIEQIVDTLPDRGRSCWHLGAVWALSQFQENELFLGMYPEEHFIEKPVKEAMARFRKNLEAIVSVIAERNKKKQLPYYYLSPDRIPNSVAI
In words: Inhibition of recombinant human 5LOX expressed in baculovirus infected Sf insect cells using linoleic acid as substrate preincubated for 5 mins followed by substrate addition.

A short description of data set [3]: Acute toxicity in Swiss albino mouse assessed as mortality at 1000 mg/kg, ip administered as single dose measured after 24 hrs. Conditions: in vivo. It is filed as organism-based. The gist of the method:
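Swiss albino mice of either sex (30-35 g), housed at 22-25 °C with 12 h light/dark and free food and water. Single i.p. dose; the saline control got 10 mL/kg. Deaths were counted 24 h after dosing. Dose table lists groups of 8 male and 8 female mice given 5 to 2000 mg/kg.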

A short description of data set [4]: Acute toxicity in Swiss albino mouse assessed as change in clinical sign of eyes at 1000 mg/kg, ip administered as single dose measured after 4 hrs. Conditions: in vivo. The class given is organism-based. The method, boiled down:
(§1)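 Swiss albino mice of either sex (30-35 g), kept at 22-25 °C on a 12 h light/dark cycle with free food and water. Single i.p. dose; controls received normal saline 10 mL/kg. Animals were watched at random for allergic or abnormal behavioural signs during the first 4 h.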

Data set [5] in a line: Acute toxicity in Swiss albino mouse assessed as clinical changes in fur at 1000 mg/kg, ip administered as single dose measured after 4 hrs. Particulars: in vivo. It is filed as organism-based. The gist of the method:
as §1

A short description of data set [6]: Acute toxicity in Swiss albino mouse assessed as clinical changes in respiratory rate at 1000 mg/kg, ip administered as single dose measured after 4 hrs. It is filed as organism-based. Conditions: in vivo. The gist of the method: as §1
Data set [7] is described as follows: Acute toxicity in Swiss albino mouse assessed as clinical changes in piloerection at 1000 mg/kg, ip administered as single dose measured after 4 hrs. It is filed as organism-based. Conditions: in vivo. The gist of the method:
as §1

The nature of data set [8]: Acute toxicity in Swiss albino mouse assessed as clinical changes in perspiration at 1000 mg/kg, ip administered as single dose measured after 4 hrs. It is filed as organism-based. Conditions: in vivo. The gist of the method:
as §1

The subject of data set [9] is Mus musculus. In words: Antiinflammatory activity against carrageenan-induced paw edema in Swiss mouse assessed as inhibition of paw edema at 100 mg/kg administered 30 mins prior to carrageenan challenge and measured after 1 hr by […]-method (reference value: 7.66 +/- 3.753%). Particulars: 1.5 h, time 90 min. The class given is functional. On the technique in general: Carrageenan injected into the paw causes an acute inflammation.

In data set [10] the test system is Mus musculus. In words: Antiinflammatory activity against carrageenan-induced paw edema in Swiss mouse assessed as inhibition of paw edema at 50 mg/kg administered 30 mins prior to carrageenan challenge and measured after 2 hrs by […]-method (reference value: 7.39 +/- 2.475%). It is filed as functional. Conditions: time 2.5 hrs.
The subject of data set [11] is Mus musculus. In words: Antiinflammatory activity against carrageenan-induced paw edema in Swiss mouse assessed as inhibition of paw edema at 50 mg/kg administered 30 mins prior to carrageenan challenge and measured after 3 hrs by […]-method (reference value: 11.41 +/- 3.069%). It is filed as functional. Particulars: time 3.5 hrs.
Data set [12] concerns Mus musculus. Briefly: Antiinflammatory activity against carrageenan-induced paw edema in Swiss mouse assessed as inhibition of paw edema at 25 mg/kg administered 30 mins prior to carrageenan challenge and measured after 4 hrs by […]-method (reference value: 14.46 +/- 1.568%). It is filed as functional. Conditions: time 4.5 hrs.
Data set [13] concerns Mus musculus. In words: Antiinflammatory activity against carrageenan-induced paw edema in Swiss mouse assessed as inhibition of paw edema at 50 mg/kg administered 30 mins prior to carrageenan challenge and measured after 4 hrs by […]-method (reference value: 14.46 +/- 1.568%). It is filed as functional. Particulars: time 4.5 hrs.
The test system of data set [14] is Mus musculus. Briefly: Antiinflammatory activity in PGE2-induced paw edema in Balb/c mouse assessed as inhibition of paw edema at 100 mg/kg, ip administered 1 hr prior to PGE2 challenge and measured after 1 hr relative to control. It is filed as functional. Conditions: time 2 hrs. The gist of the method:
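BALB/c mice of either sex (30–35 g), 8 per group, dosed i.p. with 10% DMSO, reference drug or compound (100 mg/kg). After 1 h, subplantar irritant: PGE2 0.01 µg/ml, bradykinin 20 µg/ml, histamine 0.1 ml of 1 mg/ml, or leukotriene 10 µg/ml.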

Molecules are shown by their SMILES.

In general, IC50 refers to the concentration at which inhibition is half-maximal. For orientation: inhibition in vivo means how much of the control response was suppressed. On to `Cc1ccc(C(=O)CC2CC(=O)N(c3ccc(S(N)(=O)=O)cc3)C2=O)cc1` (configuration not stated), for which the IC50 in data set [1] stood at 30.9 µM; in data set [2], 0.86 µM. In addition, the Activity result in data set [3], in data set [4], in data set [5], in [6], in data set [7] and in data set [8] was “Non-Toxic” each time. The inhibition in vivo at 100 mg/kg in the data set on Mus musculus [9] was 55.2%. Further, the inhibition in vivo at 50 mg/kg in the data set with Mus musculus [10] came to 57.3%; with Mus musculus [11], 54.2%; with Mus musculus [13], 57.3%. In addition, the inhibition in vivo at 25 mg/kg in the data set on Mus musculus [12] came to 54.2%.
Regarding `O=C1CCCCC1C1CC(=O)N(Cc2ccccc2)C1=O` (configuration not stated), the 50% inhibitory concentration (IC50) in data set [1] was 62.6 µM; in [2], 36 µM. Further, the Activity entry in [3], in [4], in data set [5], in data set [6], in data set [7] and in data set [8] was “Non-Toxic” throughout. Besides, the results for the inhibition in vivo at 100 mg/kg in the data set on Mus musculus [9] and in the data set with Mus musculus [14] were 44.7% and 50.5%, respectively. The results for the inhibition in vivo at 50 mg/kg with Mus musculus [10], in the data set with Mus musculus [11] and in the data set on Mus musculus [13] were 37.4%, 41.1% and 44.5%, respectively. The inhibition in vivo at 25 mg/kg in the data set on Mus musculus [12] was 27.8%.
